Active and inactive are the calls of the source.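 The calls were made as follows: active = compounds whose fitted half-maximal concentration for reducing fibroblast viability is 100 µM or lower; inactive = the rest.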
Columns and labels:
[1] = test system: LL 47 lung fibroblast viability, ATP luminescence; test: inhibition of LL 47 lung fibroblast growth, concentration-response curve, selectivity screen for endothelial cell growth inhibitor project, cellular system, ATP luminescence readout (AID 821);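 as to viability: 100% = median of untreated cell-only wells and 0% = no luminescence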
In short: (§1)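 System: LL 47 human lung fibroblast cells. Timing: overnight cell settling, then 72 h compound exposure at 37 °C. Measured by: CellTiter-Glo luminescence. Evaluation: percent viability relative to untreated wells, EC50 via 4-parameter fit.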

[2] = as above; conditions: LL 47 lung fibroblast viability, ATP luminescence; at 20 µM (top of the series)
In short: as §1

Compound | EC50 [1] [µM] | viability [2]
CCCCS(=O)(=O)/C=C\C=C/S(=O)(=O)CCCC | 0.936 | –
Oc1c(C(Nc2ccccn2)c2ccccn2)ccc2cccnc12 (stereo not given) | 5.55 | –
CCOc1ccccc1-n1c(CN2CCN(C(=O)c3ccco3)CC2)nc2ccccc2c1=O | 5.7 | –
O=C(Oc1ccccc1)c1cccc2cccnc12 | 6.87 | –
Cc1ccsc1/C=C/c1ccc2cccc(O)c2n1 | 10.9 | –
Fc1ccc2c(Cl)c(-c3nnc(-c4cccs4)o3)sc2c1 | 11.4 | –
COc1ccc(C2Oc3ccccc3C3=C2C(c2cccs2)n2ncnc2N3)cc1 (stereo not given) | 19.2 | –
COc1ccc(OC)c(-n2nnnc2SCC(=O)Nc2ccc3c(c2)OCCO3)c1 | – | 103% (inactive)
CCOC(=O)c1c(NC(=O)C2COc3ccccc3O2)sc(C(C)=O)c1C (stereo not given) | – | 104% (inactive)
COc1ccc(OC)c2sc(N3CCCCC3)nc12 | – | 96.8% (inactive)
CC1(C)CC(=O)c2cc(C(=O)NCc3ccco3)c(=O)n(-c3ccc(Cl)cc3)c2C1 | – | 105% (inactive)
O=C1C2C3C=CC(CO)(O3)C2C(=O)N1c1ccccc1-c1ccccc1 (stereo not given) | – | 91.7% (inactive)
COc1ccc(NC(=O)c2cc3n(n2)C(C(F)(F)F)CC(c2ccc(OC)cc2)N3)cc1 (stereo not given) | – | 96.4% (inactive)
COc1ccc(CCC(=O)N2CCN(C3CCCCC3)CC2)cc1 | – | 95.1% (inactive)
CCc1ccc2[nH]c(=O)c(CN(Cc3ccccc3)C(=O)Nc3ccccc3OC)cc2c1 | – | 88.9% (inactive)
O=c1oc(-c2ccccc2F)nc2c1cnn2-c1ccccc1 | – | 105% (inactive)
Cc1ccc(C(C)C)c(OCC(=O)Nc2ccc3c(c2)nc(CN2CCCC2)n3C)c1 | – | 91.9% (inactive)
Cc1ccc(-n2c(SCC(=O)Nc3ccc4c(c3)OCO4)nnc2-c2ccccn2)cc1 | – | 103% (inactive)
Cc1cccc(Nc2nc(NCc3ccco3)nc(N3CCOCC3)n2)c1 | – | 80.4% (inactive)
Cc1oc(-c2ccccc2F)nc1CN1CCC(C(=O)NCCC2=CCCCC2)CC1 | – | 83.4% (inactive)
Cc1ccccc1-c1nc(CN2CCC(C(=O)NCCC3=CCCCC3)CC2)c(C)o1 | – | 87.6% (inactive)
COc1ccc(Cl)c(N2CCN(CCCNC(=O)Nc3ccc(C)cc3)CC2)c1 | – | 84.9% (inactive)
Nc1nc(-c2ccccc2)cc(-c2ccccc2O)n1 | – | 104% (inactive)
Cc1nn(CC(=O)Nc2ccc3c(c2)oc2ccccc23)c(=O)c2ccccc12 | – | 105% (inactive)

Compound | EC50 [1] [µM] | viability [2]
CCc1cc(-c2n[nH]c(C)c2Oc2ccc(C(C)C)cc2)c(O)cc1O | – | 85.5% (inactive)
COC(=O)/C(=C\Nc1ccc(Cl)cc1Cl)NC(=O)c1ccc(Cl)cc1Cl | – | 96% (inactive)
CC(=O)Oc1ccc(N(C(C)=O)S(=O)(=O)c2cccs2)c2ccccc12 | – | 95.7% (inactive)
O=C(CSc1ncnc2c1oc1ccccc12)Nc1nc2ccccc2s1 | – | 105% (inactive)
CC1(C)Cc2c(C#N)c(SCC(=O)c3ccccc3)nc(N3CCOCC3)c2CO1 | – | 90.1% (inactive)
CCCCCCOC(=O)C(C#N)c1nc2ccccc2nc1N1CCN(C)CC1 (stereo not given) | – | 90.4% (inactive)
N#Cc1nc(COc2ccc(-c3ccccc3)cc2)oc1NCCCN1CCOCC1 | – | 91.9% (inactive)
CCOC(=O)c1ccc(NC(=O)c2c(C)[nH]c(C(=O)OCC)c2C)cc1 | – | 103% (inactive)
CC[n+]1cc(-c2ccccc2)nc(N2CCOCC2)n1 | – | 99.9% (inactive)
O=C(Nc1ccc2c(c1)OCO2)c1cc(C2CC2)on1 | – | 104% (inactive)
Cc1cc(C(=O)OC(C)C(=O)Nc2cccc(S(=O)(=O)N3CCOCC3)c2)c(C)o1 (stereo not given) | – | 105% (inactive)
Cc1nc(Nc2ccc3c(c2)OCCO3)c2nnn(Cc3ccccc3Cl)c2n1 | – | 102% (inactive)
COc1cc(/C=c2\s/c(=C(/C#N)C(=O)N3CCCC3)n(-c3ccccc3)c2=O)ccc1O | – | 104% (inactive)
O=C1C2=C(NC(=S)NC2c2ccc(Cl)cc2)NC(c2ccc(Cl)cc2)N1c1ccc(Cl)cc1 (stereo not given) | – | 99.2% (inactive)
COc1cc(OC)cc(C(=O)Nc2ccc(-c3nc4ccccc4o3)cc2)c1 | – | 107% (inactive)
Cc1occc1-c1nnc(SCC(=O)NCc2cccs2)n1-c1ccc(F)cc1 | – | 99.1% (inactive)
O=C(Nc1cccnc1)c1ccc(Oc2ccccc2)cc1 | – | 85.3% (inactive)
CCCCCCn1c(SCC(=O)c2c(N)n(C)c(=O)n(C)c2=O)nc2ccccc21 | – | 98.8% (inactive)
CCOC(=O)c1c(C)[nH]c(C(=O)OC/C(O)=C(\C#N)c2nc3ccccc3[nH]2)c1C | – | 113% (inactive)
CC1(C)Cc2c(C#N)c(N3CCN(C(=O)c4ccco4)CC3)nc(Cc3ccccc3)c2CO1 | – | 87.4% (inactive)
O=S(=O)(Nc1cccnc1)c1ccc(C2CCCCC2)cc1 | – | 100% (inactive)
CCn1c(SCC(=O)Nc2ccc3c(c2)oc2ccccc23)nnc1-c1ccc(N)cc1 | – | 97.6% (inactive)
O=C(CSc1ccc2c(c1)OCCO2)Nc1ccc(Cl)cn1 | – | 94.9% (inactive)
COc1ccc2nc3oc(C(=O)N4CCN(c5ccccc5F)CC4)cc3cc2c1 | – | 108% (inactive)

Compound | EC50 [1] [µM] | viability [2]
Cc1cc(C)c2oc(-c3cccc(NC(=O)c4ccc(F)cc4)c3)nc2c1 | – | 104% (inactive)
COc1ccccc1OCC(=O)Nc1cccc(-c2nc3ccccc3o2)c1 | – | 99% (inactive)
CCOC(=O)c1c(NC(=O)COc2ncnc3sccc23)sc2c1CCC2 | – | 83.6% (inactive)
Cn1c(NC(=O)c2cccc(Cn3cc(Cl)cn3)c2)nc2ccccc21 | – | 103% (inactive)
Cc1nc2c(-c3ccccc3)c(C)[nH]n2c(=O)c1Cl | – | 119% (inactive)
Cc1cc(NCCCN2CCOCC2)n2ncc(-c3ccc(Cl)cc3)c2n1 | – | 84.9% (inactive)
Cc1nc2c(C(=O)NCCC(C)C)c[nH]n2c(=O)c1Cc1ccccc1F | – | 99.7% (inactive)
CC(=O)Nc1ccc(S(=O)(=O)N2CCN(c3nc(NC4CCCC4)c4ccccc4n3)CC2)cc1 | – | 84.8% (inactive)
COc1ccc(NC(=O)CSc2nnc(CNC(=O)COc3ccc(Cl)cc3)o2)c(OC)c1 | – | 97% (inactive)
O=C(Nc1ccc2c(c1)CCC2)c1cnn2c1NC(c1ccco1)CC2C(F)(F)F (stereo not given) | – | 83.8% (inactive)
Cc1cc(C)n(-c2nc(NCCCO)c3c4c(sc3n2)CCCC4)n1 | – | 88.8% (inactive)
CCN1CCN(c2ncc(C(=O)Nc3cc(Cl)c(OC)cc3OC)c3ccccc23)CC1 | – | 103% (inactive)
COc1ccc2[nH]cc(C(=O)CN3CCN(C(=O)c4ccco4)CC3)c2c1 | – | 108% (inactive)
CCOC(=O)c1ccc(NC(=O)CCc2nc(-c3ccc(C)cc3)no2)cc1 | – | 98.6% (inactive)
COc1ccccc1NC(=O)C1C2C=CC(O2)C1C(=O)O (stereo not given) | – | 100% (inactive)
Cc1cccc(N2CCN(C(=O)c3ccc4nc(-c5ccco5)c(-c5ccco5)nc4c3)CC2C)c1 (stereo not given) | – | 105% (inactive)
Cc1ccc(NC(=O)C(C)N2C(=O)c3ccccc3C2=O)cc1 (stereo not given) | – | 107% (inactive)
COc1ccc(N/N=C2/CCCCC2=O)cc1 | – | 123% (inactive)
O=C(Nc1ccc2nn(-c3ccccc3)nc2c1)c1ccc2c(c1)OCO2 | – | 121% (inactive)
COc1ccccc1-c1cc(C(=O)Nc2cc(C)n(Cc3ccc(Cl)cc3)n2)no1 | – | 86% (inactive)
CC(=O)n1cc(-c2ccncc2)c2ccccc21 | – | 98.4% (inactive)
Cc1nc(C)c(-c2csc(Nc3cccnc3)n2)s1 | – | 87.8% (inactive)
Cc1ccc2[nH]c3c(NCc4ccco4)ncnc3c2c1 | – | 85.1% (inactive)
O=C(CCN1CCN(Cc2ccccc2)CC1)Nc1ccc(OCc2ccccc2)cc1 | – | 97.3% (inactive)

Compound | EC50 [1] [µM] | viability [2]
Cc1cc(C)cc(OC(=O)CS(=O)c2ccc(C(F)(F)F)cc2[N+](=O)[O-])c1 (stereo not given) | – | 98.3% (inactive)
Cc1ccccc1-n1ncc2c([N+](=O)[O-])cc([N+](=O)[O-])cc21 | – | 90.7% (inactive)
CC(C)(C)n1cnc2cc(NS(=O)(=O)c3ccccc3)ccc21 | – | 104% (inactive)
COC(=O)c1ccc2c(=O)n(Cc3ccco3)c(SCC(=O)Nc3ccccc3Cl)nc2c1 | – | 104% (inactive)
COc1ccc(-c2nnc(SCCc3ccccc3)n2N)cc1 | – | 113% (inactive)
CC(C)c1ccc(C2C3CSCC=C3C(C#N)=C(N)C2(C#N)C#N)cc1 (stereo not given) | – | 88.4% (inactive)
N#CCc1nc2c3c4c(sc3ncn2n1)CCCC4 | – | 102% (inactive)
Cc1ccc(N=Nc2c(C)[nH][nH]c2=O)c(C)c1 | – | 97.6% (inactive)
CCn1c(=N)n(CC(=O)C23CC4CC(CC(C4)C2)C3)c2ccccc21 | – | 86% (inactive)
Cc1nc2sccn2c(=O)c1CCN1CCC(=C(c2ccc(F)cc2)c2ccc(F)cc2)CC1 | – | 91.4% (inactive)
COc1ccc(Cl)cc1C(=O)n1nc(C)cc1C | – | 101% (inactive)
COc1ccc(CNC(=O)c2cc3c(C)nc4ccccc4c3o2)c(OC)c1 | – | 88.7% (inactive)
CCCN(CCO)Cc1cccc(Br)c1 | – | 97.9% (inactive)
Cc1nn(-c2ccc(F)cc2)c(C)c1NS(=O)(=O)c1ccc(Cl)cc1 | – | 90.7% (inactive)
c1ccc(CSc2nnc(-c3c[nH]c4ccccc34)o2)cc1 | – | 102% (inactive)
CCCCc1oc2ccccc2c1C(=O)c1cc(I)c(OCCN(CC)CC)c(I)c1 | – | 88% (inactive)
CCCOC(=O)c1ccc(Oc2c(-c3ccc(OC)cc3O)n[nH]c2C)cc1 | – | 97.5% (inactive)
CCn1c(Cc2ccc(OC)cc2)nnc1SCC(=O)Nc1cccc(C(=O)OC)c1 | – | 96.9% (inactive)
CCOc1ccc2nc(NC(=O)CSc3nc4c(c(=O)n(C)c(=O)n4C)n3C(C)C)sc2c1 | – | 102% (inactive)
O=C(CCC1CCCC1)c1c(O)c2ccccc2oc1=O | – | 93.9% (inactive)
CCOc1cc(/C=C\c2[nH]c(=O)[nH]c(=O)c2[N+](=O)[O-])ccc1OC(C)CC (stereo not given) | – | 90.9% (inactive)
CC(=O)Oc1ccc(N2C(=O)C3C(C2=O)C2(C)C=CC3(C)O2)cc1 (stereo not given) | – | 103% (inactive)
Brc1ccc(-c2csc(NNC3=NCCCCC3)n2)cc1 | – | 90.2% (inactive)

From PubChem BioAssay AID821 (SRMLSC, 2007)
